These results are taken from ChEMBL document CHEMBL1153433, “Design and synthesis of 2-amino-4-methylpyridine analogues as inhibitors for inducible nitric oxide synthase and in vivo evaluation of [18F]6-(2-fluoropropyl)-4-methyl-pyridin-2-amine as a potential PET tracer for inducible nitric oxide synthase” (J Med Chem, 2009).

Assay [1] addresses Nitric oxide synthase 1 (Homo sapiens, UniProt P29475). The assay is described as follows: Inhibition of human recombinant nNOS using 1 mM […] and 2 uM L-arginine after 30 mins. Summed up: (§1)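 Recombinant human NOS, scintillation proximity kit. Buffer: 50 mM Tris pH 7.4, 1.0 mM NADPH, 3.8 μM each of FMN, FAD and tetrahydrobiopterin, 2.0 mM DTT, 2.0 μM L-arginine. eNOS and nNOS buffer also had 20 μg/mL calmodulin and 1 mM CaCl2. Started with [3H]arginine, 30 min at room temperature, stopped with yttrium-silicate arginine-binding beads, counted after 2 h settling. IC50 mean ± SD, N ≥ 3.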

In assay [2] the target is T1, Nitric oxide synthase 3 (Homo sapiens, UniProt P29474).
T1 sequence (P29474 whole entry): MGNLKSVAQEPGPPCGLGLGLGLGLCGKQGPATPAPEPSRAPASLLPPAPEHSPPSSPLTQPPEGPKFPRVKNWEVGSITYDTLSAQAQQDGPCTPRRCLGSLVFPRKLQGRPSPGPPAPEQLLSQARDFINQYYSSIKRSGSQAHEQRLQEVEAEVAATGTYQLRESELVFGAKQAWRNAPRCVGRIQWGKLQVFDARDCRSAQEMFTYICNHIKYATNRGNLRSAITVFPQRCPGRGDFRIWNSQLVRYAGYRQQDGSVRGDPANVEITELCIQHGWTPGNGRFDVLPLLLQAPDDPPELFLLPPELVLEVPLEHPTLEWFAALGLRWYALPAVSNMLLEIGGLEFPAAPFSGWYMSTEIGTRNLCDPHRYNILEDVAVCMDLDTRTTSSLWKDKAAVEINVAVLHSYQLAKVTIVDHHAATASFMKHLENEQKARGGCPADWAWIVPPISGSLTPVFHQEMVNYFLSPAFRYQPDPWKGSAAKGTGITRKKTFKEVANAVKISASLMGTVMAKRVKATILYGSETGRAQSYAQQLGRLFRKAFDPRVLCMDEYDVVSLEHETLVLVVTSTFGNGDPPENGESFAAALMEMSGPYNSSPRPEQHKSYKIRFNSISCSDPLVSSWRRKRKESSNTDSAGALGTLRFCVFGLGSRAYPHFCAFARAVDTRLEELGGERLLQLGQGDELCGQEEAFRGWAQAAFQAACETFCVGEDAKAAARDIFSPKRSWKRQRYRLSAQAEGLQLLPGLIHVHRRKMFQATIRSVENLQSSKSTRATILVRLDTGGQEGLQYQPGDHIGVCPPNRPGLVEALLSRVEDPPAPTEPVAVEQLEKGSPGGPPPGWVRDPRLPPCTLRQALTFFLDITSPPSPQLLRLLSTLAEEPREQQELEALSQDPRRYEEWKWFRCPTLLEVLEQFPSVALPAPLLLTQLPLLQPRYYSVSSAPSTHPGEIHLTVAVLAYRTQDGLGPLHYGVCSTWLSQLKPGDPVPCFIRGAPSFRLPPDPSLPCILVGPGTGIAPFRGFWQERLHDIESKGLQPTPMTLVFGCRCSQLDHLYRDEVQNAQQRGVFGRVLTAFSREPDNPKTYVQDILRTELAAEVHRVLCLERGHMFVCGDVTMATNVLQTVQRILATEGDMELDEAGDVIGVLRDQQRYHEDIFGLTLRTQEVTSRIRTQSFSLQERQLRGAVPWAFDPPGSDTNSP
The assay is described as follows: Inhibition of human recombinant eNOS using 1 mM […] and 2 uM L-arginine after 30 mins. In short, it runs like this:
as §1

Assay [3] has as its target Nitric oxide synthase, inducible (Homo sapiens, UniProt P35228). The assay is described as follows: Inhibition of human recombinant iNOS using 1 mM […] and 2 uM L-arginine after 30 mins. Summed up:
as §1

Nitric oxide synthase, inducible, sequence (P35228 whole entry): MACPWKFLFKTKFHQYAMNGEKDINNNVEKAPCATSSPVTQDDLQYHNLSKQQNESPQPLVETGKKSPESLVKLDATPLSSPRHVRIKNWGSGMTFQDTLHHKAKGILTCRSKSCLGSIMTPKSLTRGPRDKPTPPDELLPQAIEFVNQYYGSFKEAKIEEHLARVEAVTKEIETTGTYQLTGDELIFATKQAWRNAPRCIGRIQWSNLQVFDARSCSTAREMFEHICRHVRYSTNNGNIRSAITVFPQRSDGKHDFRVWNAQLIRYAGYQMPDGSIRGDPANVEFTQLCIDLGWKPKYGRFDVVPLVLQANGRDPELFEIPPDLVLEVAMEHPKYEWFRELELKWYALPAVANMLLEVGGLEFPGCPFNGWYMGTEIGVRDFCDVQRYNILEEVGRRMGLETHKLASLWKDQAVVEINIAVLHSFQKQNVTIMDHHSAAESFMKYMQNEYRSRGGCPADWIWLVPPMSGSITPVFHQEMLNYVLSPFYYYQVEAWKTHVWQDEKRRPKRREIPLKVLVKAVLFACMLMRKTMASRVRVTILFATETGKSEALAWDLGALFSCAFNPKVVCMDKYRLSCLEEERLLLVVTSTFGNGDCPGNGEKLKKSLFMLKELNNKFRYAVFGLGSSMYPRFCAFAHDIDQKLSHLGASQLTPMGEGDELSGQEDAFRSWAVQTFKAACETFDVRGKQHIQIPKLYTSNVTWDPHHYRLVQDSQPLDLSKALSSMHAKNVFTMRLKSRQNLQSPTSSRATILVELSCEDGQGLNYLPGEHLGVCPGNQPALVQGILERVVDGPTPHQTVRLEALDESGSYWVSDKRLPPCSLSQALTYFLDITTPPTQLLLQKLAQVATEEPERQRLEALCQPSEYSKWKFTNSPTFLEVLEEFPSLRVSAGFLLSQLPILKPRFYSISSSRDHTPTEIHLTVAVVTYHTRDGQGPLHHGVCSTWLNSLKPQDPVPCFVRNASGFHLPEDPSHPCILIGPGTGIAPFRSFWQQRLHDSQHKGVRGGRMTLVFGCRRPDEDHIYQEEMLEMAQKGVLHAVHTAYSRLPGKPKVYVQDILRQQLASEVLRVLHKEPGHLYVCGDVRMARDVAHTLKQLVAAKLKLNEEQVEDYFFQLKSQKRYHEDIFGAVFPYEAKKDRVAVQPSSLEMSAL
Nitric oxide synthase 1, sequence (P29475 whole entry): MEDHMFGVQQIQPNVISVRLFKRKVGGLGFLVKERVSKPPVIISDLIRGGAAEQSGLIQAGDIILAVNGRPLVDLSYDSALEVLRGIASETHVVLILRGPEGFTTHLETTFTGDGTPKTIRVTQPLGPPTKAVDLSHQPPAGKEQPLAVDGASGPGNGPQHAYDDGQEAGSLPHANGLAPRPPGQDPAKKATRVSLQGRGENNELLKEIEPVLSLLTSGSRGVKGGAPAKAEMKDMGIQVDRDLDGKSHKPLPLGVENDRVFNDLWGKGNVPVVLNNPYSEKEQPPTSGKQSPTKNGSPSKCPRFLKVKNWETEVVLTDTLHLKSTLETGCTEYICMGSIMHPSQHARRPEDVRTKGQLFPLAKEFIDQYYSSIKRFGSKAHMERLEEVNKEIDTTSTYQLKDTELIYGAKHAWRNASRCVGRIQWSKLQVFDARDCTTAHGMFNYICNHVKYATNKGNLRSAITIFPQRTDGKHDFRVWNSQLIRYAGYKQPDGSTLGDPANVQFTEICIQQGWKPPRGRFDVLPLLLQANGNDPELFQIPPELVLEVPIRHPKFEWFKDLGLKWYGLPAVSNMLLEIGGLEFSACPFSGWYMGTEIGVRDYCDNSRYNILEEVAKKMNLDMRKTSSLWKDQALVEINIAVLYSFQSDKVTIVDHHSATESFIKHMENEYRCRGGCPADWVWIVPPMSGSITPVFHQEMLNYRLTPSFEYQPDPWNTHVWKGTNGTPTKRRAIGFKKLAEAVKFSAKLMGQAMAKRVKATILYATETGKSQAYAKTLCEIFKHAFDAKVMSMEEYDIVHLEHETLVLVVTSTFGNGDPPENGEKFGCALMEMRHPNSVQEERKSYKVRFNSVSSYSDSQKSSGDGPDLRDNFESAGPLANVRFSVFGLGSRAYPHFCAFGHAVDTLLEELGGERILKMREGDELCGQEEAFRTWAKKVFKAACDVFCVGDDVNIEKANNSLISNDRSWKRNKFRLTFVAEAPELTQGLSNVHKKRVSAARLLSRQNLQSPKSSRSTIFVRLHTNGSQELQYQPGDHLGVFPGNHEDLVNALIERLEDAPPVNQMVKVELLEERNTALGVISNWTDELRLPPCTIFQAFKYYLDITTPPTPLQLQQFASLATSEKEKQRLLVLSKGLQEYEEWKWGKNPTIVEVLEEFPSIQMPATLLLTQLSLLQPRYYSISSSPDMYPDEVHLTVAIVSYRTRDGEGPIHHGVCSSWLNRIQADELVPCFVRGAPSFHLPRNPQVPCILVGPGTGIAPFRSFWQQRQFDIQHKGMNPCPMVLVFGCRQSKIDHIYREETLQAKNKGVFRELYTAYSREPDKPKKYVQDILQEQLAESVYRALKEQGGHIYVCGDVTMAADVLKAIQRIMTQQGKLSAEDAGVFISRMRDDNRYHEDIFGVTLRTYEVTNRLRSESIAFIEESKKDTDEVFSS

For the molecule `Cc1cc(N)nc(CCCF)c1`, the IC50 in assay [1] came out at 0.514 µM; in assay [2], 1.43 µM; in assay [3] it was 0.0576 µM.

With `Cc1cc(N)nc(CC(C)CCF)c1` (stereo not drawn), the IC50 in assay [3] is 0.731 µM.

As for `Cc1cc(N)nc(CC(C)F)c1` (stereo not drawn), the IC50 in assay [2] came to 1.5 µM; in assay [3] it was 0.22 µM.

For the molecule `Cc1cc(N)nc(CC(C)OCCF)c1` (stereo not drawn), in assay [3], the IC50 was > 5 µM.

Take `COCCC(C)Cc1cc(C)cc(N)n1` (stereo not drawn): in assay [3], the IC50 is > 5 µM.

With `CSCCC(C)Cc1cc(C)cc(N)n1` (stereo not drawn), in assay [3], the IC50 is > 5 µM.

Consider `COC(C)Cc1cc(C)cc(N)n1` (stereo not drawn), for which the IC50 in assay [3] is > 5 µM.

Take `Cc1cc(N)nc(CC(C)O)c1` (stereo not drawn): in assay [3], the IC50 was found to be 1.78 µM.

For the molecule `C/C=C/c1cc(C)cc(N)n1`, the IC50 in assay [3] was determined as 0.282 µM.

Consider `Cc1cc(N)nc(CCCCF)c1`, for which, in assay [3], the IC50 worked out at 0.17 µM.
